pKi: −log10 of the molar value.
Tests used:
Cannabinoid receptor 1 = Cannabinoid receptor 1 (Rattus norvegicus, UniProt P20272); test: Displacement of [3H]SR141716A from CB1 receptor in rat cerebellum by scintillation spectrometry; type: tissue-based
Mus musculus [1] = test: Antiobesity activity in TBU8 high fat diet-induced obese C57/BL6 mouse assessed as serum HDL-cholesterol level at 10 mg/kg, po administered once daily for 14 days (Rvb=4.42+/-0.08 […]); type: functional, C57Bl/6
Mus musculus [2] = test: Antiobesity activity in TBU8 high fat diet-induced obese C57/BL6 mouse assessed as body weight at 10 mg/kg, po administered once daily for 14 days (Rvb=41.90 g); type: functional, C57Bl/6
Mus musculus [3] = test: Antiobesity activity in TBU8 high fat diet-induced obese C57/BL6 mouse assessed as serum triglyceride level at 10 mg/kg, po administered once daily for 14 days (reference value: 1.42+/-0.04 […]); type: functional, C57Bl/6
Mus musculus [4] = test: Antiobesity activity in TBU8 high fat diet-induced obese C57/BL6 mouse assessed as decrease in body weight at 10 mg/kg, po administered once daily for 14 days relative to fat control; type: functional, C57Bl/6; parameters: scale not given: the % may be the effect or the level left
Mus musculus [5] = test: Antiobesity activity in TBU8 high fat diet-induced obese C57/BL6 mouse assessed as serum cholesterol level at 10 mg/kg, po administered once daily for 14 days (reference value: 5.35+/-0.12 […]); type: functional, C57Bl/6
Mus musculus [6] = test: Antiobesity activity in TBU8 high fat diet-induced obese C57/BL6 mouse assessed as decrease in obese-induced elevated serum cholesterol level at 30 mg/kg, po administered once daily for 14 days relative to fat control; type: functional, C57Bl/6; parameters: scale not given: the % may be the effect or the level left
Mus musculus [7] = test: Antiobesity activity in TBU8 high fat diet-induced obese C57/BL6 mouse assessed as decrease in body weight at 3 mg/kg, po administered once daily for 14 days relative to fat control; type: functional, C57Bl/6; parameters: scale not given: the % may be the effect or the level left
Mus musculus [8] = test: Antiobesity activity in TBU8 high fat diet-induced obese C57/BL6 mouse assessed as serum LDL-cholesterol level at 10 mg/kg, po administered once daily for 14 days (Rvb=0.84+/-0.03 […]); type: functional, C57Bl/6
Mus musculus [9] = test: Antiobesity activity in TBU8 high fat diet-induced obese C57/BL6 mouse assessed as decrease in body weight at 30 mg/kg, po administered once daily for 14 days relative to fat control; type: functional, C57Bl/6; parameters: scale not given: the % may be the effect or the level left
Mus musculus [10] = test: Antiobesity activity in po dosed TBU8 high fat diet-induced obese C57/BL6 mouse assessed as decrease in body weight administered once daily for 14 days; type: functional, organism-based; conditions: C57Bl/6
Outline: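 TBU8 high-fat diet fed mice brought to about 60% excess body weight over lean controls (usually 6-8 weeks), isolated and grouped (n=8) balanced by body weight; 3-day habituation with daily tap water, then oral dosing once daily for 14 days against vehicle-treated fat controls; body weight taken at day 14; differences versus fat and lean controls tested.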

Mus musculus [11] = test: Appetite suppressant activity in fasted CD1 mouse assessed as decrease in palatable chow intake at 10 mg/kg, po administered 1 hr before food consumption measured after 1 hr relative to control; type: functional; parameters: scale not given: the % may be the effect or the level left
Outline: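 CD1 mice (>25 g) were housed singly for ≥3 days, then fasted 16 h. Compound or vehicle (5% Tween 80) was given orally in the home cage. After 1 h, pre-weighed palatable chow was offered and reweighed 1 h later. Intake was expressed as % difference from control mean (n=8-10/group).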

Mus musculus [12] = test: Inhibition of WIN-55212-2-induced hypothermia in po dosed CD1 mouse assessed as rectal temperature administered 15 mins prior to WIN-55212 challenge measured after 45 mins post-induction; type: functional
Outline: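 Mice were pretreated, then 15 min later given WIN 55,212-2 (3 mg/kg ip) or vehicle; rectal temperature was read 45 min after that. n=8/group. Analysis was one-way ANOVA with Tukey post hoc test. ED50 values were derived for attenuation of hypothermia.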

Mus musculus [13] = test: Antiobesity activity in TBU8 high fat diet-induced obese C57/BL6 mouse assessed as serum glucose level at 10 mg/kg, po administered once daily for 14 days (reference value: 9.52+/-0.38 […]); type: functional, C57Bl/6
Mus musculus [14] = test: Antiobesity activity in TBU8 high fat diet-induced obese C57/BL6 mouse assessed as body weight at 30 mg/kg, po administered once daily for 14 days (Rvb=41.90 g); type: functional, C57Bl/6
Mus musculus [15] = test: Antiobesity activity in TBU8 high fat diet-induced obese C57/BL6 mouse assessed as serum cholesterol level at 30 mg/kg, po administered once daily for 14 days (reference value: 5.35+/-0.12 […]); type: functional, C57Bl/6
Mus musculus [16] = test: Antiobesity activity in TBU8 high fat diet-induced obese C57/BL6 mouse assessed as serum triglyceride level at 30 mg/kg, po administered once daily for 14 days (reference value: 1.42+/-0.04 […]); type: functional, C57Bl/6
Mus musculus [17] = test: Antiobesity activity in TBU8 high fat diet-induced obese C57/BL6 mouse assessed as serum glucose level at 30 mg/kg, po administered once daily for 14 days (reference value: 9.52+/-0.38 […]); type: functional, C57Bl/6
Mus musculus [18] = test: Antiobesity activity in TBU8 high fat diet-induced obese C57/BL6 mouse assessed as serum HDL-cholesterol level at 30 mg/kg, po administered once daily for 14 days (Rvb=4.42+/-0.08 […]); type: functional, C57Bl/6
Mus musculus [19] = test: Antiobesity activity in TBU8 high fat diet-induced obese C57/BL6 mouse assessed as serum LDL-cholesterol level at 30 mg/kg, po administered once daily for 14 days (Rvb=0.84+/-0.03 […]); type: functional, C57Bl/6
Mus musculus [20] = test: Antiobesity activity in TBU8 high fat diet-induced obese C57/BL6 mouse assessed as serum LDL-cholesterol level at 3 mg/kg, po administered once daily for 14 days (Rvb=0.84+/-0.03 […]); type: functional, C57Bl/6
Mus musculus [21] = test: Antiobesity activity in TBU8 high fat diet-induced obese C57/BL6 mouse assessed as serum cholesterol level at 3 mg/kg, po administered once daily for 14 days (reference value: 5.35+/-0.12 […]); type: functional, C57Bl/6
Mus musculus [22] = test: Antiobesity activity in TBU8 high fat diet-induced obese C57/BL6 mouse assessed as body weight at 3 mg/kg, po administered once daily for 14 days (Rvb=41.90 g); type: functional, C57Bl/6
Mus musculus [23] = test: Antiobesity activity in TBU8 high fat diet-induced obese C57/BL6 mouse assessed as serum glucose level at 3 mg/kg, po administered once daily for 14 days (reference value: 9.52+/-0.38 […]); type: functional, C57Bl/6
Mus musculus [24] = test: Antiobesity activity in TBU8 high fat diet-induced obese C57/BL6 mouse assessed as serum triglyceride level at 3 mg/kg, po administered once daily for 14 days (reference value: 1.42+/-0.04 […]); type: functional, C57Bl/6
Mus musculus [25] = test: Antiobesity activity in TBU8 high fat diet-induced obese C57/BL6 mouse assessed as serum HDL-cholesterol level at 3 mg/kg, po administered once daily for 14 days (Rvb=4.42+/-0.08 […]); type: functional, C57Bl/6

Sequence of Cannabinoid receptor 1 (P20272 whole entry): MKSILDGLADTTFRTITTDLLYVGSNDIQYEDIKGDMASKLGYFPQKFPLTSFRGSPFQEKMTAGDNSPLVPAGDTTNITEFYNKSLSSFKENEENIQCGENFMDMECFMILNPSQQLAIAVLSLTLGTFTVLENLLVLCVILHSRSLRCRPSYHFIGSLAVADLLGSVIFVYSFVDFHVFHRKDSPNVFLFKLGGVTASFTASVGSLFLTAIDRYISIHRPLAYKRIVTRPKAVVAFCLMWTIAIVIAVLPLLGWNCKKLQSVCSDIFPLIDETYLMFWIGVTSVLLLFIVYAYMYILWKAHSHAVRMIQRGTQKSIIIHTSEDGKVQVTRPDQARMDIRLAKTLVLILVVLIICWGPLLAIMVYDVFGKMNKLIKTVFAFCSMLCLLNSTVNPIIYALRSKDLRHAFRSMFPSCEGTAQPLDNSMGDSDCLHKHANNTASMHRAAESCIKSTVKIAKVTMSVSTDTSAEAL

Cc1c(C(=O)NN2CCCCC2)nn(-c2ccccc2)c1-c1ccc(C2CC2)cc1
pKi (Cannabinoid receptor 1): 7.18

Cc1c(C(=O)NN2CCCCC2)nn(-c2ccccc2F)c1-c1ccc(C2CC2)cc1
pKi (Cannabinoid receptor 1): 7.96

Cc1c(C(=O)NN2CCCCC2)nn(-c2ccc(F)cc2)c1-c1ccc(C2CC2)cc1
pKi (Cannabinoid receptor 1): 6.72

Cc1c(C(=O)NN2CCCCC2)nn(-c2ccc(Cl)cc2F)c1-c1ccc(C2CC2)cc1
pKi (Cannabinoid receptor 1): 7.85

Cc1c(C(=O)NN2CCCC2)nn(-c2ccccc2)c1-c1ccc(C2CC2)cc1
pKi (Cannabinoid receptor 1): 6.92

CCc1c(C(=O)NN2CCCC2)nn(-c2ccc(Cl)cc2Cl)c1-c1ccc(C2CC2)cc1
Activity (Mus musculus [1]): 3.9 mM
Activity (Mus musculus [2]): 35.6 g
Activity (Mus musculus [3]): 1.3 mM
Activity (Mus musculus [4]): 15%
Activity (Mus musculus [5]): 4.56 mM
Activity (Mus musculus [6]): 36%
Activity (Mus musculus [7]): 8%
pKi (Cannabinoid receptor 1): 8.40
Activity (Mus musculus [8]): 0.68 mM
Activity (Mus musculus [9]): 21%
Activity (Mus musculus [10]): Dose-dependent effect
Activity (Mus musculus [11]): 49%
ED50 (Mus musculus [12]): 0.84 mg/kg
Activity (Mus musculus [13]): 8.79 mM

Cc1c(C(=O)NN2CCCCC2)nn(-c2ccc(Cl)cc2)c1-c1ccc(C2CC2)cc1
pKi (Cannabinoid receptor 1): 7.10

CCNC1(C(N)=O)CCN(c2ncnc3c2nc(-c2ccccc2Cl)n3-c2ccc(Cl)cc2)CC1 [OTENABANT]
Activity (Mus musculus [14]): 36.6 g
Activity (Mus musculus [15]): 5.34 mM
Activity (Mus musculus [16]): 1.32 mM
Activity (Mus musculus [17]): 9.45 mM
Activity (Mus musculus [18]): 4.4 mM
Activity (Mus musculus [19]): 0.85 mM

C[C@H](NC(=O)C(C)(C)Oc1ccc(C(F)(F)F)cn1)[C@@H](Cc1ccc(Cl)cc1)c1cccc(C#N)c1 [TARANABANT]
Activity (Mus musculus [20]): 0.82 mM
Activity (Mus musculus [21]): 5.01 mM
Activity (Mus musculus [22]): 33.7 g
Activity (Mus musculus [23]): 9.11 mM
Activity (Mus musculus [24]): 1.44 mM
Activity (Mus musculus [25]): 4.16 mM

Cc1c(C(=O)NN2CCCCC2)nn(-c2ccc(Cl)cc2Cl)c1-c1ccc(C2CC2)cc1
pKi (Cannabinoid receptor 1): 8.52

Cc1c(C(=O)NN2CCCCC2)nn(-c2ccc(Cl)cc2Cl)c1-c1ccc(C2CCCC2)cc1
pKi (Cannabinoid receptor 1): 7.82
ED50 (Mus musculus [12]): ≥ 3 mg/kg

CCc1c(C(=O)NN2CCCCC2)nn(-c2ccc(Cl)cc2Cl)c1-c1ccc(C2CC2)cc1
Activity (Mus musculus [4]): 15%
Activity (Mus musculus [6]): 19%
Activity (Mus musculus [7]): 8%
pKi (Cannabinoid receptor 1): 8.40
Activity (Mus musculus [9]): 22%
Activity (Mus musculus [10]): Dose-dependent effect
Activity (Mus musculus [11]): 47%
ED50 (Mus musculus [12]): 0.84 mg/kg

Cc1c(C(=O)NN2CCCCC2)nn(-c2ccc(Cl)cc2Cl)c1-c1ccc(Cl)cc1 [RIMONABANT]
Activity (Mus musculus [1]): 4.4 mM
Activity (Mus musculus [2]): 35.6 g
Activity (Mus musculus [3]): 1.18 mM
Activity (Mus musculus [4]): 15%
Activity (Mus musculus [5]): 5.35 mM
Activity (Mus musculus [6]): 0%
Activity (Mus musculus [7]): 9%
Activity (Mus musculus [8]): 0.82 mM
Activity (Mus musculus [9]): 24%
Activity (Mus musculus [10]): Dose-dependent effect
Activity (Mus musculus [11]): 50%
ED50 (Mus musculus [12]): 0.41 mg/kg
Activity (Mus musculus [13]): 8.84 mM

Cc1c(C(=O)NN2CCCCC2)nn(-c2ccc(Cl)cc2Cl)c1-c1ccc(C2CCCCC2)cc1
pKi (Cannabinoid receptor 1): 7.89
ED50 (Mus musculus [12]): > 3 mg/kg

Cc1c(C(=O)NN2CCCCC2)nn(-c2ccc(Br)cc2Cl)c1-c1ccc(C2CC2)cc1
Activity (Mus musculus [4]): 19%
Activity (Mus musculus [6]): 16%
Activity (Mus musculus [7]): 9%
pKi (Cannabinoid receptor 1): 8.52
Activity (Mus musculus [9]): 26%
Activity (Mus musculus [10]): Dose-dependent effect
Activity (Mus musculus [11]): 54%
ED50 (Mus musculus [12]): 0.22 mg/kg

Cc1c(C(=O)NN2CCCCC2)nn(-c2ccc(F)cc2F)c1-c1ccc(C2CC2)cc1
pKi (Cannabinoid receptor 1): 7.47

Cc1c(C(=O)NN2CCCCC2)nn(-c2ccc(Cl)cc2Cl)c1-c1ccc(C2CCC2)cc1.Cl
pKi (Cannabinoid receptor 1): 8.15
ED50 (Mus musculus [12]): 4 mg/kg

COc1c(C(=O)NN2CCCCC2)nn(-c2ccc(Cl)cc2Cl)c1-c1ccc(C2CC2)cc1
pKi (Cannabinoid receptor 1): 8.52

O=C(NN1CCCCC1)c1cc(-c2ccc(C3CC3)cc2)n(-c2ccc(Cl)cc2Cl)n1
pKi (Cannabinoid receptor 1): 7.80

Cc1c(C(=O)NN2CCCCC2)nn(-c2ccc(F)cc2Cl)c1-c1ccc(C2CC2)cc1
pKi (Cannabinoid receptor 1): 8.10

Cc1c(C(=O)NN2CCCCC2)nn(-c2ccccc2Cl)c1-c1ccc(C2CC2)cc1
pKi (Cannabinoid receptor 1): 8.40

— ChEMBL document CHEMBL1151940, “Chemical and biological investigation of cyclopropyl containing diaryl-pyrazole-3-carboxamides as novel and potent cannabinoid type 1 receptor antagonists” (J Med Chem, 2009)
